The values that follow come from the array DNA melting data of Ke et al. (doi:10.1101/2024.01.08.574731).

A short description of data set [1]: melting temperature; fluorescence melt of hairpins on a sequencing array, two-state fit, raised by 9.35 °C to match UV melts. Conditions: sodium 0.088 M. The procedure, abridged:
(§1)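 Cy3 fluorescence of library hairpins on a sequenced MiSeq flow cell, with annealed Cy3 and quencher oligos, was imaged in 50 mM Na-HEPES pH 8.0, 25 mM NaCl in 2.5 °C steps up to 60 °C. Signals were normalised to pre-quench Cy3 and to control variants. Melting temperature and folding enthalpy came from bootstrapped two-state fits, inverse-variance combined over four replicates. Fitted temperatures were raised by 9.35 °C to match UV melts.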

Data set [2] is described as follows: folding enthalpy; higher = less favourable; fluorescence melt of hairpins on a sequencing array, two-state fit. The following applies: sodium 0.088 M. The procedure, abridged:
as §1

Regarding GATCCCGGAAACGAGATC ((((.((....)).)))), the Tm in data set [1] stood at 41.7 °C. For the same sequence, the folding enthalpy in data set [2] is -29.6 kcal/mol.
GATCCCGGAAACGGAATC (((.(((....))).))): the Tm in data set [1] came out at 40.1 °C. In addition, the folding enthalpy in data set [2] is -24.7 kcal/mol.
For GATCCCGGAGGGGATC ((((((....)))))), the Tm in data set [1] came out at 65.8 °C. The folding enthalpy in data set [2] is -19.4 kcal/mol.
On to GATCCCGGTGGGATC ((((((...)))))), for which, in data set [1], the Tm is 65.7 °C. In addition, in data set [2], the folding enthalpy is -29.6 kcal/mol.
Taken in the same sequence, the figures for GATCCCGTTGGGATC ((((((...)))))) were 64.4 °C and -31.5 kcal/mol.
Taken in the same sequence, the figures for GATCCCGTTTGGGATC ((((((....)))))) were 63.6 °C and -43.4 kcal/mol.
Taken in the same sequence, the figures for GATCCCTACCGGGATC ((((((....)))))) were 61.9 °C and -32.7 kcal/mol.
With GATCCCTATTGGGATC ((((((....)))))), in data set [1], the Tm was found to be 62.8 °C. The folding enthalpy in data set [2] was -43.1 kcal/mol.
Taken in the same sequence, the figures for GATCCCTCACGGGATC ((((((....)))))) were 59 °C and -39.5 kcal/mol.
Taken in the same sequence, the figures for GATCCCTCTAGGGATC ((((((....)))))) were 66.6 °C and -33.9 kcal/mol.
The corresponding values for GATCCCTCTGGGATC ((((((...)))))) are 66.6 °C and -31.3 kcal/mol.
For GATCCCTGCCGGGATC ((((((....)))))), in data set [1], the Tm is 60 °C. In addition, the folding enthalpy in data set [2] is -42.8 kcal/mol.
With GATCCCTGGTGGGATC ((((((....)))))), the Tm in data set [1] came to 58.1 °C. Also, the folding enthalpy in data set [2] is -31.1 kcal/mol.
Taken in the same sequence, the figures for GATCCCTGTTGGGATC ((((((....)))))) were 62 °C and -42.8 kcal/mol.
The corresponding values for GATCCCTTCAGGGATC ((((((....)))))) are 68.3 °C and -31.4 kcal/mol.
Taken in the same sequence, the figures for GATCCCTTCCGGGATC ((((((....)))))) were 59.5 °C and -35.3 kcal/mol.
GATCCCTTCTGGGATC ((((((....)))))): the Tm in data set [1] was found to be 62.5 °C. Also, the folding enthalpy in data set [2] is -39.1 kcal/mol.
Take GATCCCTTGGGGATC ((((((...)))))): the Tm in data set [1] was 60.1 °C. Besides, the folding enthalpy in data set [2] is -33 kcal/mol.
The corresponding values for GATCCGAACACGGATC ((((((....)))))) are 57.2 °C and -36.6 kcal/mol.
Taken in the same sequence, the figures for GATCCGAACGCGGATC ((((((....)))))) were 55.1 °C and -39.6 kcal/mol.
The corresponding values for GATCCGAATGCGGATC ((((((....)))))) are 54.1 °C and -37.8 kcal/mol.
As for GATCCGACCGCGGATC ((((((....)))))), the Tm in data set [1] was 56.8 °C. Further, the folding enthalpy in data set [2] was -34.6 kcal/mol.
Taken in the same sequence, the figures for GATCCGACGACGGATC ((((((....)))))) were 56.7 °C and -36.6 kcal/mol.
The corresponding values for GATCCGAGCACGGATC ((((((....)))))) are 58.5 °C and -38.2 kcal/mol.
The corresponding values for GATCCGAGCGCGGATC ((((((....)))))) are 58.8 °C and -42.4 kcal/mol.
In the case of GATCCGAGTACGGATC ((((((....)))))), the Tm in data set [1] turned out to be 58.6 °C. The folding enthalpy in data set [2] was -40.8 kcal/mol.
Consider GATCCGATATCGGATC ((((((....)))))), for which, in data set [1], the Tm was determined as 59.2 °C. Further, in data set [2], the folding enthalpy was -39.9 kcal/mol.
Taken in the same sequence, the figures for GATCCGATCACGGATC ((((((....)))))) were 59.5 °C and -40.6 kcal/mol.
The corresponding values for GATCCGCACCCGGATC ((((((....)))))) are 55.4 °C and -38.6 kcal/mol.
Taken in the same sequence, the figures for GATCCGCCAGCGGATC ((((((....)))))) were 65.2 °C and -44.9 kcal/mol.
On to GATCCGCCCCCGGATC ((((((....)))))), for which, in data set [1], the Tm amounted to 56.5 °C. In data set [2], the folding enthalpy was -40.6 kcal/mol.
Taken in the same sequence, the figures for GATCCGCCCTCGGATC ((((((....)))))) were 57.1 °C and -40.6 kcal/mol.
The corresponding values for GATCCGCGAAAGCGTATC (((.(((....))).))) are 43.4 °C and -18.4 kcal/mol.
Taken in the same sequence, the figures for GATCCGCGACGGATC ((((((...)))))) were 57.9 °C and -39 kcal/mol.
Take GATCCGGAAGCGGATC ((((((....)))))): the Tm in data set [1] was found to be 59.8 °C. In addition, the folding enthalpy in data set [2] was -33.2 kcal/mol.
The corresponding values for GATCCGGACCCGGATC ((((((....)))))) are 61.1 °C and -36.9 kcal/mol.
In the case of GATCCGGAGACGGATC ((((((....)))))), the Tm in data set [1] was found to be 63.6 °C. Also, the folding enthalpy in data set [2] was -32.9 kcal/mol.
On to GATCCGGAGGCGGATC ((((((....)))))), for which the Tm in data set [1] was 57.8 °C. Moreover, the folding enthalpy in data set [2] is -33.4 kcal/mol.
The corresponding values for GATCCGGATGCGGATC ((((((....)))))) are 58.5 °C and -35.4 kcal/mol.
Taken in the same sequence, the figures for GATCCGGATTCGGATC ((((((....)))))) were 59.1 °C and -35.7 kcal/mol.
Taken in the same sequence, the figures for GATCCGGCAACGGATC ((((((....)))))) were 67.8 °C and -35 kcal/mol.
With GATCCGGCACCGGATC ((((((....)))))), the Tm in data set [1] turned out to be 63.8 °C. Also, the folding enthalpy in data set [2] was -44 kcal/mol.
The corresponding values for GATCCGGCCTCGGATC ((((((....)))))) are 58.7 °C and -42.1 kcal/mol.
Taken in the same sequence, the figures for GATCCGGGAAACCGGACC (.(((((....))))).) were 44.1 °C and -13.2 kcal/mol.
The corresponding values for GATCCGGGAAACTGGGTC ((.((.(....).)).)) are 40 °C and -30.1 kcal/mol.
Consider GATCCGGGAACGGATC ((((((....)))))), for which the Tm in data set [1] is 66.1 °C. Moreover, in data set [2], the folding enthalpy is -33.4 kcal/mol.
Turning to GATCCGGGAGCGGATC ((((((....)))))), the Tm in data set [1] is 61.1 °C. For the same sequence, the folding enthalpy in data set [2] was -37.4 kcal/mol.
Taken in the same sequence, the figures for GATCCGGGCACGGATC ((((((....)))))) were 67.8 °C and -31.1 kcal/mol.
The corresponding values for GATCCGGGCCGGATC ((((((...)))))) are 60.3 °C and -46.2 kcal/mol.
The corresponding values for GATCCGGGGCGGATC ((((((...)))))) are 56 °C and -37.2 kcal/mol.
Consider GATCCGGTACCGGATC ((((((....)))))), for which the Tm in data set [1] was 64.5 °C. For the same sequence, in data set [2], the folding enthalpy is -43.4 kcal/mol.
Taken in the same sequence, the figures for GATCCGGTCCGGATC ((((((...)))))) were 59.8 °C and -40.6 kcal/mol.
Taken in the same sequence, the figures for GATCCGGTCGCGGATC ((((((....)))))) were 60.2 °C and -36.7 kcal/mol.
The corresponding values for GATCCGGTTACGGATC ((((((....)))))) are 68.5 °C and -36.9 kcal/mol.
GATCCGGTTTCGGATC ((((((....)))))): the Tm in data set [1] was 59.5 °C. In data set [2], the folding enthalpy is -44.2 kcal/mol.
Taken in the same sequence, the figures for GATCCGTAACCGGATC ((((((....)))))) were 55.7 °C and -39.2 kcal/mol.
The corresponding values for GATCCGTAAGCGGATC ((((((....)))))) are 59.3 °C and -35.3 kcal/mol.
For GATCCGTACTCGGATC ((((((....)))))), in data set [1], the Tm is 58.7 °C. Also, the folding enthalpy in data set [2] is -37.9 kcal/mol.
Taken in the same sequence, the figures for GATCCGTAGCGGATC ((((((...)))))) were 56 °C and -35.6 kcal/mol.
GATCCGTAGGCGGATC ((((((....)))))): in data set [1], the Tm turned out to be 59.2 °C. In addition, the folding enthalpy in data set [2] is -41.3 kcal/mol.
In the case of GATCCGTAGTCGGATC ((((((....)))))), the Tm in data set [1] was 57 °C. The folding enthalpy in data set [2] is -36 kcal/mol.
As for GATCCGTATACGGATC ((((((....)))))), the Tm in data set [1] was determined as 62.1 °C. Besides, in data set [2], the folding enthalpy is -45.4 kcal/mol.
GATCCGTATTCGGATC ((((((....)))))): in data set [1], the Tm was determined as 58.7 °C. The folding enthalpy in data set [2] was -39.5 kcal/mol.
The corresponding values for GATCCGTCAACGGATC ((((((....)))))) are 62 °C and -35.9 kcal/mol.
Consider GATCCGTCCTCGGATC ((((((....)))))), for which, in data set [1], the Tm amounted to 58 °C. In data set [2], the folding enthalpy was -48.3 kcal/mol.
The corresponding values for GATCCGTCTCCGGATC ((((((....)))))) are 58.4 °C and -39.8 kcal/mol.
Taken in the same sequence, the figures for GATCCGTCTTCGGATC ((((((....)))))) were 59.4 °C and -40 kcal/mol.
The corresponding values for GATCCGTGAGCGGATC ((((((....)))))) are 65.9 °C and -35.6 kcal/mol.
With GATCCGTGCACGGATC ((((((....)))))), in data set [1], the Tm was 66.5 °C. The folding enthalpy in data set [2] was -40.3 kcal/mol.
The corresponding values for GATCCGTGTACGGATC ((((((....)))))) are 63.6 °C and -45 kcal/mol.
The corresponding values for GATCCGTGTGCGGATC ((((((....)))))) are 66.7 °C and -38.8 kcal/mol.
Taken in the same sequence, the figures for GATCCGTGTTCGGATC ((((((....)))))) were 61.4 °C and -36.2 kcal/mol.
Take GATCCGTTACGGATC ((((((...)))))): the Tm in data set [1] turned out to be 63.9 °C. Further, the folding enthalpy in data set [2] was -34.6 kcal/mol.
With GATCCGTTGACGGATC ((((((....)))))), the Tm in data set [1] is 61.8 °C. Moreover, the folding enthalpy in data set [2] is -39.1 kcal/mol.
On to GATCCGTTGCCGGATC ((((((....)))))), for which the Tm in data set [1] came out at 58.4 °C. The folding enthalpy in data set [2] was -46.8 kcal/mol.
The corresponding values for GATCCGTTTGCGGATC ((((((....)))))) are 62.3 °C and -37.7 kcal/mol.
